For data set [1] the following is noted: after intravenous administration; cited from earlier work.
Data set [2] has as its system hiPSC-CMs. Nature of the data set: Myocardial cell activity. Format: cell-based, human. The note with it: concentration relative to ETPC. Put shortly:
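Human iPSC-derived cardiomyocytes (mostly ventricular; four batches) were grown 14-21 days on fibronectin-coated impedance/field-potential sensor plates at 37°C, 5% CO2. The medium was changed on dosing day, and test compound was added 3-4 h later, with 0.1% DMSO as control. Reads were taken every 30 min for 2 h, then every 2 h for >24 h. There were 3-4 concentrations, triplicate wells each. Ampl and BPM were normalized to pre-dose values.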

The conditions of data set [3]: ref 21 (Blinova et al); cited from earlier work.
The test system of data set [4] is hiPSC-CMs. Nature of the data set: Field potential. Format: cell-based, human.

Results on three compounds are retold here after paper PMC9780517 (Experimental and Therapeutic Medicine, 2022).

“Also recorded” adds a separate entry of the source.

In the case of `CCCCc1oc2ccccc2c1C(=O)c1cc(I)c(OCCN(CC)CC)c(I)c1` [Amiodarone], in data set [1], the TdP incidence is ~ 15%. Also, in the data set with hiPSC-CMs [2], the “Effect on Ampl (cell activity / cell viability)” value was “decreased the cell activity of cardiomyocytes at concentrations greater than ETPC” and the “Effect on BPM (beats per minute)” value is given as “decreased BPM at a concentration greater than ETPC”.
On to `CC(C)COCC(CN(Cc1ccccc1)c1ccccc1)N1CCCC1` (stereo not drawn) [Bepridil], for which the “Predicted risk, LR model of Blinova et al” value in data set [3] is “low-risk”. Also, in the data set on hiPSC-CMs [4], the “Arrhythmia-like waveforms (in words)” value is “induce arrhythmia-like waveforms” and the “Concentration at which arrhythmia-like waveforms were observed” value was 312.5 times of the ETPC. The “FPDc prolongation (in words)” value in the data set with hiPSC-CMs [4] (concentration relative to ETPC) is recorded as “not induce FPDc prolongation; also recorded: no FPDc prolongation was observed”.
Take `Cc1nc2n(c(=O)c1CCN1CCC(c3noc4cc(F)ccc34)CC1)CCCC2` [Risperidone]: the “Predicted risk, LR model of Blinova et al” value in data set [3] is “low-risk”. Moreover, in the data set with hiPSC-CMs [2], the “Effect on Ampl (cell activity / cell viability)” value is “decreased the activity of cardiomyocytes at a concentration higher than ETPC” and the “Effect on BPM (beats per minute)” value was “decrease BPM”. Further, in the data set with hiPSC-CMs [4], the “Arrhythmia-like waveforms (in words)” value is “caused arrhythmia-like waveforms” and the “Concentration at which arrhythmia-like waveforms were observed” value is recorded as 555.6 times of the ETPC.
